Calls of active or inactive are those of the source. The calls are words filed in the database; no cut-off is given here.
Legend:
[1] = target: T1, Epidermal growth factor receptor (Homo sapiens, UniProt P00533); assay: Inhibition of EGFR using GST-Crk as substrate assessed as phosphorylated Crk level after 20 mins by SDS-PAGE analysis
Outline: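 Kinase mix was incubated with inhibitor at 0, 0.5, 2.5, 12.5 and 62.5 nM on ice for 10 min, then at 30 °C for 20 min. The reaction was quenched with SDS sample buffer at 100 °C for 4 min. Proteins were run on 10% SDS–PAGE and the dried gel was quantified by phosphorimager.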

[2] = target: T1, Epidermal growth factor receptor; assay: Inhibition of EGFR-mediated intracellular tyrosine phosphorylation in EGF-stimulated human A431 cells after 2.5 hrs by SDS-PAGE analysis; assay type: cell-based, A-431
Outline: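 A431 cells were grown 2 days in DMEM with 10% FCS at 37 °C, 5% CO₂, then serum-starved 18 h. Inhibitor was added at 0, 10, 50, 250 and 1000 nM for 2.5 h at 37 °C. Cells were stimulated with 100 ng/ml EGF for 5 min and lysed in SDS buffer with 1 mM vanadate. Lysates were run on 10% SDS–PAGE, immunoblotted with anti-phosphotyrosine (pY99, 4G10), detected by ECL, and quantified by densitometry.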

[3] = Cmax in rat at 35 mg/kg, po; assay type: ADME, organism-based; set-up: dose 35 mg/kg, route oral; conditions: in vivo
Outline: (§1)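 Rats given a single oral dose (35 mg/kg) and a separate single intravenous dose (35 mg/kg). Pharmacokinetic parameters were derived from these two dosings.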

[4] = Half life in rat at 35 mg/kg, po; assay type: ADME, organism-based; set-up: dose 35 mg/kg, route oral; conditions: in vivo; outline: as §1
[5] = Clearance in rat at 35 mg/kg, iv and 35 mg/kg, po; assay type: ADME, organism-based; conditions: in vivo; outline: as §1
[6] = target: Proto-oncogene tyrosine-protein kinase Src (Homo sapiens) (UniProt P12931); assay: Inhibition of c-Src at >1000 nM
[7] = Mean residence time in rat at 35 mg/kg, iv and 35 mg/kg, po; assay type: ADME, organism-based; conditions: in vivo; outline: as §1
[8] = Volume of distribution at steady state in rat at 35 mg/kg, iv and 35 mg/kg, po; assay type: ADME, organism-based; conditions: in vivo, read-out: Vdss; outline: as §1
[9] = Oral bioavailability in rat at 35 mg/kg; assay type: ADME, organism-based; conditions: in vivo; outline: as §1
A-431 = assay: Antitumor activity against human A431 cells xenografted in mouse assessed as inhibition of tumor growth administered as po qd; assay type: functional, organism-based
Outline: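 Mice carried A431 xenografts. At a tumor volume of about 20 mm³ they were randomized, n = 10/group. Dosing was oral, once daily, at 30, 60 and 120 mg/kg in 0.5% CMC-Na vehicle, for 18–30 days. The positive control was Taxol 30 mg/kg ip once weekly. Tumor size was followed.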

[10] = target: Tyrosine-protein kinase ABL2 (Homo sapiens) (UniProt P42684); assay: Inhibition of Arg at >[…] nM
Rattus norvegicus = assay: AUC in rat at 35 mg/kg, po; assay type: ADME, organism-based, Plasma; set-up: dose 35 mg/kg, route oral; conditions: in vivo; outline: as §1
[11] = target: Tyrosine-protein kinase ABL1 (Homo sapiens) (UniProt P00519); assay: Inhibition of Abl at >[…] nM
Chain of Tyrosine-protein kinase ABL1 (Homo sapiens) (P00519 whole entry): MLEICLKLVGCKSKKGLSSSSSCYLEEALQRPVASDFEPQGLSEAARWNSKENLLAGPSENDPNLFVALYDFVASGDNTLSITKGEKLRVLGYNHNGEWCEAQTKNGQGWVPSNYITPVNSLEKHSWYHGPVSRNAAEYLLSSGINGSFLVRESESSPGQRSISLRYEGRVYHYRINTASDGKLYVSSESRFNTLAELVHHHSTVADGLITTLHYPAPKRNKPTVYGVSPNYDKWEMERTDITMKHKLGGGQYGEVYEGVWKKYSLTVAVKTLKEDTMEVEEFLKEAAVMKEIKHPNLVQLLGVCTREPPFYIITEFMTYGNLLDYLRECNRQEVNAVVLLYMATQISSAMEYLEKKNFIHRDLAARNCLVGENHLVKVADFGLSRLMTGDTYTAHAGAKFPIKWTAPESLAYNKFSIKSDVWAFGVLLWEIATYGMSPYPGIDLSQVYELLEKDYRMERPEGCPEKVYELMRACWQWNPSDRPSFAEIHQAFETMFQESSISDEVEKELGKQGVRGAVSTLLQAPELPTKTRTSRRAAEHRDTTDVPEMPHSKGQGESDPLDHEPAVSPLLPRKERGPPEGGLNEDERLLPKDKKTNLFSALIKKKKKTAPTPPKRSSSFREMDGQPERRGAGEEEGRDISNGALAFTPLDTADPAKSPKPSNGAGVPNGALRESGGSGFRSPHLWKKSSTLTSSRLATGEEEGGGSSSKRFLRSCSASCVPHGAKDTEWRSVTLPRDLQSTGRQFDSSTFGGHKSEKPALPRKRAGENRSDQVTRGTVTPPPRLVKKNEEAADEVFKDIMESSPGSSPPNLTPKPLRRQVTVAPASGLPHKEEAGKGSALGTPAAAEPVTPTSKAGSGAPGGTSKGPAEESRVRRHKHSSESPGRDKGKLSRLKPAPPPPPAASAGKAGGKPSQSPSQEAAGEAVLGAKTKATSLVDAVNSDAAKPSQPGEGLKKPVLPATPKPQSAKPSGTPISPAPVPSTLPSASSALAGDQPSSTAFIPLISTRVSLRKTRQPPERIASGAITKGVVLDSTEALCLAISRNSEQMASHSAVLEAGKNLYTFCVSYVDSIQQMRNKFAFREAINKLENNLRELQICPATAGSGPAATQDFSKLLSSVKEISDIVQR

T1 sequence (P00533 whole entry): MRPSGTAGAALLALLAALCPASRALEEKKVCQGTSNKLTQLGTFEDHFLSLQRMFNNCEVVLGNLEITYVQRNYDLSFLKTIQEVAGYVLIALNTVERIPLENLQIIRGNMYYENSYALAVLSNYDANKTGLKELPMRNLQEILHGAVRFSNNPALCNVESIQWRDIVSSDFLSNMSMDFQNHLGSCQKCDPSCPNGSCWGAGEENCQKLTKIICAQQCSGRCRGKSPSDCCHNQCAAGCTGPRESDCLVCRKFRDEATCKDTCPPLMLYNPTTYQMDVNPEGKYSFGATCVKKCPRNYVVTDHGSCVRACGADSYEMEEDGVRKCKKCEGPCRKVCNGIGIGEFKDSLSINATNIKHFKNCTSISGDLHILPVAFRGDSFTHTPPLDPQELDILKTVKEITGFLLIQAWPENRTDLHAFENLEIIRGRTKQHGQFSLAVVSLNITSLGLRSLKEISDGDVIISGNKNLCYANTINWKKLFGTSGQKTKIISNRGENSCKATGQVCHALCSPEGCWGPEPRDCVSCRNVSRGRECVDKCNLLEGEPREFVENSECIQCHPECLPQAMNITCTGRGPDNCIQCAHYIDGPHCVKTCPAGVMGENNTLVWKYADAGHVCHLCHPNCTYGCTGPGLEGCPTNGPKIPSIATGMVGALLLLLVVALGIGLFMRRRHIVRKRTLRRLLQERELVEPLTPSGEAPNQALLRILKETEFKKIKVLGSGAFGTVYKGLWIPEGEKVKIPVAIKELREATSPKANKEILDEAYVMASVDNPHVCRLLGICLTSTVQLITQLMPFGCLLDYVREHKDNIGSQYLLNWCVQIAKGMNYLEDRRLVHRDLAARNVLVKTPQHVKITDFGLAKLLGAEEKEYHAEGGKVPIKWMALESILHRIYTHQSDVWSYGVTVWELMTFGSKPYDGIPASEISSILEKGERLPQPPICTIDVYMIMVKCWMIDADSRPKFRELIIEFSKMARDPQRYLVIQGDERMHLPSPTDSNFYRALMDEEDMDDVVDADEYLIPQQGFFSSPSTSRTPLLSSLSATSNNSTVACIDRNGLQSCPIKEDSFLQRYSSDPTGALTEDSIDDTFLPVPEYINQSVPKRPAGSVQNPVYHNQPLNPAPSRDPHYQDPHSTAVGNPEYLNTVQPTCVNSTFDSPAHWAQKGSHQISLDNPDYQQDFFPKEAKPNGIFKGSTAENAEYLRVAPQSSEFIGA
Chain of Tyrosine-protein kinase ABL2 (Homo sapiens) (P42684 whole entry): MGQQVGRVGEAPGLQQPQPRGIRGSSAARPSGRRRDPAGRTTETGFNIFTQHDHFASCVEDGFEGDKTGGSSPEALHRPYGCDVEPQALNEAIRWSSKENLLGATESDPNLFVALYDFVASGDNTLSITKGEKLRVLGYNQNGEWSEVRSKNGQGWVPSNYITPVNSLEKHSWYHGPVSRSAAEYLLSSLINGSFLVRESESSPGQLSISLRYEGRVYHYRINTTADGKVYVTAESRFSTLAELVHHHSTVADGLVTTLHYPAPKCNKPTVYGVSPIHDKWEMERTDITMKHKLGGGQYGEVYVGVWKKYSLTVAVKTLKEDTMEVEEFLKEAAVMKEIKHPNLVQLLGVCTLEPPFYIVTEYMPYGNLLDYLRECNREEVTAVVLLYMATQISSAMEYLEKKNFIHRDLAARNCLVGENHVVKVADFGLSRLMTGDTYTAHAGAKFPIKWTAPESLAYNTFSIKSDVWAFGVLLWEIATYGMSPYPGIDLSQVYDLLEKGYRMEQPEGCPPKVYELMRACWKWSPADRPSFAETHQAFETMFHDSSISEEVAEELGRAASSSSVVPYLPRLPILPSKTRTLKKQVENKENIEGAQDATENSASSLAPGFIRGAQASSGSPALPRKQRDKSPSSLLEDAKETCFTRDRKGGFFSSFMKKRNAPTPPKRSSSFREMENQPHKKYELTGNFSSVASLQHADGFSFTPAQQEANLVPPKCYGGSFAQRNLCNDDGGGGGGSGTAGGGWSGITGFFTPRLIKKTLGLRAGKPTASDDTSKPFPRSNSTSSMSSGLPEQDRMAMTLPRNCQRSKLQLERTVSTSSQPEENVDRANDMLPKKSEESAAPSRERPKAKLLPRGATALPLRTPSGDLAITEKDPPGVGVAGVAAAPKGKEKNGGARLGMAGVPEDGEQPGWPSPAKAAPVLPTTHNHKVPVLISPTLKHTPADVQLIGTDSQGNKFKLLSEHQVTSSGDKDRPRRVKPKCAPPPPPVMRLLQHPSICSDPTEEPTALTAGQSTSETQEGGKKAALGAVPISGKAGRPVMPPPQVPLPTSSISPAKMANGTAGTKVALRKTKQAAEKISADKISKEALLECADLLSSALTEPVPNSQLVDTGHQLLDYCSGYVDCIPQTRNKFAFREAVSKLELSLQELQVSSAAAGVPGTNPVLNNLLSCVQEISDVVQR
Chain of Proto-oncogene tyrosine-protein kinase Src (Homo sapiens) (P12931 2-536 limits assumed): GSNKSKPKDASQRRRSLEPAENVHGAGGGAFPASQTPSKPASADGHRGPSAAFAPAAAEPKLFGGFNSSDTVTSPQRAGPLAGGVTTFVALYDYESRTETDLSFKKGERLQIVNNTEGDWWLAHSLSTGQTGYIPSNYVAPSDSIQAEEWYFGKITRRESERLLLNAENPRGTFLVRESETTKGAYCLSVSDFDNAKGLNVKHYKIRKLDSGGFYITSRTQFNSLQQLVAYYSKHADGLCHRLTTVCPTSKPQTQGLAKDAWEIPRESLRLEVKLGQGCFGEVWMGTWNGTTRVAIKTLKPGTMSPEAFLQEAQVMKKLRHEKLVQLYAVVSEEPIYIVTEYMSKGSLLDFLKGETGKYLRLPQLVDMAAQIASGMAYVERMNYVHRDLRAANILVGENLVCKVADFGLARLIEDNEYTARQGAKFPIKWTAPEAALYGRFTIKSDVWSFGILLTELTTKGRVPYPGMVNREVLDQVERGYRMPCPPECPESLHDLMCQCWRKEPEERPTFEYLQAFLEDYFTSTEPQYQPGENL

IC50 [1] [nM] | IC50 [2] [nM] | Compound | further results
2 | 45 | Fc1ccc(Nc2ncnc3cc4c(cc23)OCCOCCOCCO4)cc1Cl | –
5 | 50 | Brc1cccc(Nc2ncnc3cc4c(cc23)OCCOCCOCCO4)c1 | –
5 | 50 | Brc1cccc(Nc2ncnc3cc4c(cc23)OCCOCOCOCCO4)c1 | –
2 | 55 | Clc1cccc(Nc2ncnc3cc4c(cc23)OCCOCCOCCO4)c1 | –
55 | – | Brc1cccc(Nc2ncnc3cc4c(cc23)OCCOCCO4)c1 | –
120 | – | Brc1cccc(Nc2ncnc3cc4c(cc23)Oc2ccccc2O4)c1 | –
8 | > 1000 | Brc1cccc(Nc2ncnc3cc4c(cc23)OCCCSCCCO4)c1 | –
7 | > 1000 | Brc1cccc(Nc2ncnc3cc4c(cc23)OCCSCCO4)c1 | –
85 | – | Brc1cccc(Nc2ncnc3cc4c(cc23)OCCCO4)c1 | –
150 | – | Cc1ccc(S(=O)(=O)N2CCOc3cc4ncnc(Nc5cccc(Br)c5)c4cc3OCC2)cc1 | –

Compound | IC50 [1] [nM] | IC50 [2] [nM] | further results
C#Cc1cccc(Nc2ncnc3cc4c(cc23)OCCOCCOCCO4)c1 [ICOTINIB] | 2 | 45 | Cmax [3]: 6120 ng/mL; half-life [4]: 168 min; clearance [5]: 21 mL/min/kg; inhibition [6]: inactive; MRT [7]: 6.9 h; Vd [8]: 3.9 L/kg; bioavailability [9]: 52%; inhibition (A-431): Dose-dependent effect; inhibition [10]: inactive; AUC (Rattus norvegicus): 49.4 µg/mL; inhibition [11]: inactive

Reference: ChEMBL document CHEMBL2086389, “Synthesis and biological evaluation of crown ether fused quinazoline analogues as potent EGFR inhibitors” (Bioorg Med Chem Lett, 2012)
